Test results as given in ChEMBL document CHEMBL4190408 (J Med Chem, 2018).
Values after ≈ are worked out from the molar mass of the structure shown. Active and inactive are the calls of the source. No cut-off for these calls is given here.

How the values were obtained:
[1] = Thermodynamic solubility of the compound in pH 7.4 solution after 90 mins by UVLC-MS analysis; type: physicochemical; details: pH 7.4 solution, pH 7.4; read-out: Therm_solubility
Mus musculus [2] = experiment: Unbound AUC (infinity) in Balb/c mouse at 10 mg/kg, po after 1 hr; type: ADME, organism-based; details: in vivo
physchem [3] = details: phosphate buffer, pH 7.4
in vitro [4] = details: mouse
[5] = Fraction unbound in mouse blood; type: ADME, tissue-based
[6] = Half life in Balb/c mouse at 1 mg/kg, iv; type: ADME, organism-based; details: Balb/c, in vivo
How it was run: (§1)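 Intravenous PK in male Balb/C mice, n=3, at 1 mpk. Vehicle was 30% DMA or 15% NMP, depending on the compound.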

[7] = Clearance in Balb/c mouse at 1 mg/kg, iv; type: ADME, organism-based; details: Balb/c, in vivo; how it was run: as §1
[8] = Oral bioavailability in Balb/c mouse at 10 mg/kg after 1 hr; type: ADME, organism-based; details: Balb/c, in vivo
How it was run: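 Male Balb/C mice, n=3. Oral dose of 10 mpk as a homogeneous suspension of crystalline solid in 0.1% Tween 80, 0.1% silicone antifoam, 1% methylcellulose (400 cps) in water. I.v. dose of 1 mpk in 30% DMA or 15% NMP, depending on the compound. Bioavailability was extrapolated from the i.v./p.o. experiments.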

[9] = Volume of distribution at steady state in Balb/c mouse at 1 mg/kg, iv; type: ADME, organism-based; details: Balb/c, in vivo, read-out: Vdss; how it was run: as §1
in vitro [10] = details: human
physchem [11] = experiment: physchem
[12] = Apparent clearance in Balb/c mouse at 10 mg/kg, po after 1 hr; type: ADME, organism-based; details: in vivo
Mus musculus [13] = experiment: Unbound AUC in Balb/c mouse at 1 mg/kg, iv; type: ADME, organism-based; details: in vivo; how it was run: as §1
Mus musculus [14] = experiment: Unbound Cmax in Balb/c mouse at 10 mg/kg, po after 1 hr; type: ADME, organism-based; details: in vivo
Cytochrome P450 3A4 = Cytochrome P450 3A4 (Homo sapiens, UniProt P08684)
Chain of Cytochrome P450 3A4 (P08684 whole entry): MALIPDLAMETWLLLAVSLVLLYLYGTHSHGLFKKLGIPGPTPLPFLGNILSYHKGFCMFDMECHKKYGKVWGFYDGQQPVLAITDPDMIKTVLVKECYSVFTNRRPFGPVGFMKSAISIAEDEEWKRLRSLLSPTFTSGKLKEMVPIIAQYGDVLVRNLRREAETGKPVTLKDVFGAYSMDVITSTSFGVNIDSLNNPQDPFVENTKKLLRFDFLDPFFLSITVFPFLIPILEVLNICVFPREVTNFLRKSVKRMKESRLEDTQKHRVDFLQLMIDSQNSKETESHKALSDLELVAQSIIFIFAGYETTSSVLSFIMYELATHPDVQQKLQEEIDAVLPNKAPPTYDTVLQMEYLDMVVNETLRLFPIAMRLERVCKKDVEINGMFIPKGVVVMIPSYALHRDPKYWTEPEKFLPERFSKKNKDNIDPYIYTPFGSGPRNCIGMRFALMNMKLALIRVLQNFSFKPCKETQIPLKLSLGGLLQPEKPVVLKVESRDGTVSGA

[15] = biological target: Voltage-gated inwardly rectifying potassium channel KCNH2 (Homo sapiens, UniProt Q12809)
Chain of Voltage-gated inwardly rectifying potassium channel KCNH2 (Q12809 whole entry): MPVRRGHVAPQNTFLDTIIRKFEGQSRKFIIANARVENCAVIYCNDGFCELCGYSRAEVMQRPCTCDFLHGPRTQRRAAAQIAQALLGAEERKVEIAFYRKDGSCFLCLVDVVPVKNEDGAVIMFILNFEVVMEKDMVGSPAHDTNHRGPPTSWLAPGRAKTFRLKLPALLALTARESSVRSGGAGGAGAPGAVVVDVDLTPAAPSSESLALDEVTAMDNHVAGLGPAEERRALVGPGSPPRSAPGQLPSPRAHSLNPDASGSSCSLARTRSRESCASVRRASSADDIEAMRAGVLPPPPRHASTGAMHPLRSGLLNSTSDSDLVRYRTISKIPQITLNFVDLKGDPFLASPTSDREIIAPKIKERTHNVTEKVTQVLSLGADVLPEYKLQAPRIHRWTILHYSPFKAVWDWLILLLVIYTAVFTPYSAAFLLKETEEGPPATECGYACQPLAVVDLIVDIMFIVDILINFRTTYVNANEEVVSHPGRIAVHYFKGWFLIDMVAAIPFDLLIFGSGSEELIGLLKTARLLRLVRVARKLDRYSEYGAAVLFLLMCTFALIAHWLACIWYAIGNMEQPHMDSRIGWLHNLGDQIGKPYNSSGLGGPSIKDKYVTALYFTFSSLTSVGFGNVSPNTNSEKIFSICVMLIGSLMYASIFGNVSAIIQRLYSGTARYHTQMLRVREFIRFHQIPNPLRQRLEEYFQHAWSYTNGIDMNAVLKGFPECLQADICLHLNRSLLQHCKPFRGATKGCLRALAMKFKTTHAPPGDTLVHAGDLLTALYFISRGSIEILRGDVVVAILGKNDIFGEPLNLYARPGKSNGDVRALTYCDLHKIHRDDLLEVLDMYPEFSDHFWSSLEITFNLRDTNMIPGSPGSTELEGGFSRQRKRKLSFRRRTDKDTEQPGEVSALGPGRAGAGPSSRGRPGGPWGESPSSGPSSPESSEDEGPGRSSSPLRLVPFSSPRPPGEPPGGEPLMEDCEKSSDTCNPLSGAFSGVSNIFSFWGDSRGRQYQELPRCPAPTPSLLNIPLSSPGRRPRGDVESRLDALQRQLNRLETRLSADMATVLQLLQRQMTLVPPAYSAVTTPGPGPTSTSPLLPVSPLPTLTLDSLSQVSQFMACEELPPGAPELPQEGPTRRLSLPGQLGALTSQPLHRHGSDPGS

[16] = buffer, pH 7.4, 1.5 h
[17] = biological target: Phosphatidylinositol 4-kinase type 2-beta (Homo sapiens) (UniProt Q8TCG2); experiment: Inhibition of recombinant human full length GST-tagged PI4K2beta expressed in insect cells at 10 uM
Chain of Phosphatidylinositol 4-kinase type 2-beta (Homo sapiens) (Q8TCG2 whole entry): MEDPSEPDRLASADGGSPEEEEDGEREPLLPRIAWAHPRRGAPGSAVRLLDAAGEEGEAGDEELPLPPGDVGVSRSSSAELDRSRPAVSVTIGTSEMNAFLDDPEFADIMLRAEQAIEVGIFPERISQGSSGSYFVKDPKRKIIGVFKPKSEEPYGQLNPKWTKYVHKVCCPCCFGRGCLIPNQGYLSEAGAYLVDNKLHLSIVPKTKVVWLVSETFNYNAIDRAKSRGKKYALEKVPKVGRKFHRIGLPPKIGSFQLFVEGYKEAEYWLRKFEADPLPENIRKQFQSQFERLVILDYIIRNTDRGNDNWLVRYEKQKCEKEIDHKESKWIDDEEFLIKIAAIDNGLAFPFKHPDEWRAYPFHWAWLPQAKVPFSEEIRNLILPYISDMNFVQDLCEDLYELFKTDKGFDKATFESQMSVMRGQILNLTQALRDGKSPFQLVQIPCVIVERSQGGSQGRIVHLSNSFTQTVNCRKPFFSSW

[18] = biological target: Phosphatidylinositol 4-kinase alpha (Homo sapiens) (UniProt P42356); experiment: Inhibition of PI4K3alpha (unknown origin) at 10 uM
Chain of Phosphatidylinositol 4-kinase alpha (Homo sapiens) (P42356 whole entry, looked up): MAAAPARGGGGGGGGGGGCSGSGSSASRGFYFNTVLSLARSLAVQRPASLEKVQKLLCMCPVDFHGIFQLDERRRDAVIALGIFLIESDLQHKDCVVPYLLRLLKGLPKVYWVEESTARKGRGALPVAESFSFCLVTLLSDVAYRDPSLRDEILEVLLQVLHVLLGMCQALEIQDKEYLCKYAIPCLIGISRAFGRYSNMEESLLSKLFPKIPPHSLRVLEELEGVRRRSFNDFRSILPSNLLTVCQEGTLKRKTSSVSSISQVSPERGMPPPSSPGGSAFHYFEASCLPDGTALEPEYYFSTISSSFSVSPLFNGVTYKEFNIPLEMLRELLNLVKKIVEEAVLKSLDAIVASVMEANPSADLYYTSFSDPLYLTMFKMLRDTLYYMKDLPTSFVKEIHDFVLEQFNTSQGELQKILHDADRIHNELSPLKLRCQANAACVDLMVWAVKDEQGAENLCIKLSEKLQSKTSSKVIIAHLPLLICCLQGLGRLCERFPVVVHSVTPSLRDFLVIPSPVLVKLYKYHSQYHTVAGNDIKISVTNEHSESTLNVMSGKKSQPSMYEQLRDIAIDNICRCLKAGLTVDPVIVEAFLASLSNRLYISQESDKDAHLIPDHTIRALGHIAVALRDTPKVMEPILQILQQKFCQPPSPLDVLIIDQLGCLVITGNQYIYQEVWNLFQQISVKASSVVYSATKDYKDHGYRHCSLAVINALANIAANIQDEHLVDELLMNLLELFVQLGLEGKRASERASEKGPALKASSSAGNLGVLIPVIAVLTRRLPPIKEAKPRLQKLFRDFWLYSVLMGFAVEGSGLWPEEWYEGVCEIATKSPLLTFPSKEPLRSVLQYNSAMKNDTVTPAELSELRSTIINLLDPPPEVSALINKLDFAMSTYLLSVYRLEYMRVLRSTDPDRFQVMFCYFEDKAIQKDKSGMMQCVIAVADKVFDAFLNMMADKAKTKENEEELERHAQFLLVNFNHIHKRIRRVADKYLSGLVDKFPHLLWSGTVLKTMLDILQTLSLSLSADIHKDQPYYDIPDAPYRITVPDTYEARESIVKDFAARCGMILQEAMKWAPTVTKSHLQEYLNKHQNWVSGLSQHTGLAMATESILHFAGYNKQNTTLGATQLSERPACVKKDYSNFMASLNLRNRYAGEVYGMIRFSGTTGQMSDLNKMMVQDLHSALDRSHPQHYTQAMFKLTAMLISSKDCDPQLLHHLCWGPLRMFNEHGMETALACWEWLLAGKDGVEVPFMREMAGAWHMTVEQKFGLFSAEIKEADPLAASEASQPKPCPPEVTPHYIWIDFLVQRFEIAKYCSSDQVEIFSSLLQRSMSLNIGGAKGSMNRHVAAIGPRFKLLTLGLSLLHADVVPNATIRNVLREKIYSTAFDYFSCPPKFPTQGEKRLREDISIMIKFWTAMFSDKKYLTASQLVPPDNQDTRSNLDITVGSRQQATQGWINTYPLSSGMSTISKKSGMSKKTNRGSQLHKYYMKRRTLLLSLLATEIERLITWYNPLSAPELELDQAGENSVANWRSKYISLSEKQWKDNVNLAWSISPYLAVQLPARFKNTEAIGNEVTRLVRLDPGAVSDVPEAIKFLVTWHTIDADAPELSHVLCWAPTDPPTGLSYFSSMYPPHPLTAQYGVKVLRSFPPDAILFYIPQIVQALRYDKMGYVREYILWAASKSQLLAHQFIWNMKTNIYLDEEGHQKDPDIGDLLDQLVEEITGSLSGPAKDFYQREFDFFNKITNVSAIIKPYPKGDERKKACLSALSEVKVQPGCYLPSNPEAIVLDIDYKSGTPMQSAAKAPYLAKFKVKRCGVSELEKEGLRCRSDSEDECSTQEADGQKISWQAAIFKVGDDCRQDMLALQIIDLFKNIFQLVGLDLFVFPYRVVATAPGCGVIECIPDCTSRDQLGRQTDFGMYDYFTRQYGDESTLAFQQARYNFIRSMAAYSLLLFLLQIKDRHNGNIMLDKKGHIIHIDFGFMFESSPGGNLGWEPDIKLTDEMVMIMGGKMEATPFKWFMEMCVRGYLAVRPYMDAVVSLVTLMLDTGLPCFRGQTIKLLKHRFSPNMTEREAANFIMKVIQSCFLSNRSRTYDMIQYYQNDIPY

[19] = biological target: Phosphatidylinositol 4-kinase type 2-alpha (Homo sapiens) (UniProt Q9BTU6); experiment: Inhibition of recombinant human full length GST-tagged PI4K2alpha expressed in insect cells at 10 uM
Chain of Phosphatidylinositol 4-kinase type 2-alpha (Homo sapiens) (Q9BTU6 whole entry): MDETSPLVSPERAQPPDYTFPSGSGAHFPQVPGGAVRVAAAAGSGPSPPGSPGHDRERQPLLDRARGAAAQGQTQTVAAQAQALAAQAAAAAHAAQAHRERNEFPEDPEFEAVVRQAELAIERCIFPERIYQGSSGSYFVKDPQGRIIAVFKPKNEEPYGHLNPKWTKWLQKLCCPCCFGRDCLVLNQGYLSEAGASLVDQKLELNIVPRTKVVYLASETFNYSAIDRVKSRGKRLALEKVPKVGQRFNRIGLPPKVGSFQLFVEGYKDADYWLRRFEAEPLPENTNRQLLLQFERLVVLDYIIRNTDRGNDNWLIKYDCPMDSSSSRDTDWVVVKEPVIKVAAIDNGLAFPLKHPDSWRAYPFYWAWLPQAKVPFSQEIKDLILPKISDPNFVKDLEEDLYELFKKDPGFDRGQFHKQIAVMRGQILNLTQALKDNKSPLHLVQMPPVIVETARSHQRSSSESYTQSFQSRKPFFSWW

SMILES | solubility thermodynamic at 1.5 h [1] | fAUC (Mus musculus [2]) | logD at 1.5 h (physchem [3]) | microsomal CLint at 0.75 h, 3 µM (in vitro [4]; liver microsomes) | fraction unbound [5] | half-life [6] | clearance [7] | bioavailability [8] | Vd [9] | microsomal CLint at 0.75 h, 3 µM (in vitro [10]; liver microsomes) | solubility kinetic at 1.5 h (physchem [11]; buffer, pH 7.4) | CL/F [12] | fAUC (Mus musculus [13]) | fCmax (Mus musculus [14]) | IC50 (Cytochrome P450 3A4) | IC50 [15] | also measured
COc1ccc(NC(=O)N2CCN(c3nc(N)nc4c3ncn4C)[C@@H](C)C2)c(C)c1 | 150 µM (≈ 61.6 µg/mL) | 1.746 µM·h | 1.35 | 10 µL/min/mg | 0.2 | 48 min | 19 mL/min/kg | 39% | 0.8 L/kg | 9 µL/min/mg | > 350 µM | 46 mL/min/kg | 0.447 µM·h | 1087 nM | – | – | –
COc1ccc(NC(=O)N2CCN(c3nc(N)nc4scnc34)[C@@H](C)C2)c(C)n1 | 362 µM (≈ 150 µg/mL) | – | – | – | – | – | – | – | – | – | > 350 µM | – | – | – | > 20 µM | > 30 µM | –
COc1ccc(NC(=O)N2CCN(c3nc(N)nc4sc(-c5ccccc5)nc34)CC2)cc1 | – | – | – | 20 µL/min/mg | – | – | – | – | – | 13 µL/min/mg | 6 µM (≈ 2.77 µg/mL) | – | – | – | > 20 µM | 1.7 µM | logD [16]: Nd(Insoluble)
Cc1ccc(NC(=O)N2CCN(c3nc(N)nc4sc(-c5cccnc5)nc34)CC2)cc1 | – | – | 3.42 | – | – | – | – | – | – | – | – | – | – | – | – | 2 µM | inhibition [17]: inactive; microsomal CLint at 0.75 h, 3 µM (in vitro [4]; microsomes): 72 µL/min/mg; inhibition [18]: inactive; microsomal CLint at 0.75 h, 3 µM (in vitro [10]; microsomes): 32 µL/min/mg; solubility kinetic at 1.5 h (physchem [11]; pH 7.4 solution): 9 µM (≈ 4.02 µg/mL); inhibition [19]: inactive
COc1ccc(NC(=O)N2CCN(c3nc(N)nc4scnc34)[C@@H](C)C2)cc1 | 30 µM (≈ 12 µg/mL) | 0.205 µM·h | 2.32 | 35 µL/min/mg | 0.02 | 54 min | 29 mL/min/kg | 68% | 1 L/kg | 14 µL/min/mg | > 350 µM | 42 mL/min/kg | 0.03 µM·h | 194 nM | > 20 µM | 17 µM | –
